# Laboratory results reported in ChEMBL document CHEMBL1128267, “Dicationic diarylfurans as anti-Pneumocystis carinii agents” (J Med Chem, 1995).
# Legend:
# [1] = test system: Pneumocystis carinii; assay: In vivo activity against pneumocystis carinii was determined as toxicity which indicates the death of animals and counted cysts in a blinding protocol in lung tissue reported as % of saline treated control at a dose of 4.8 uM/Kg/day; assay type: organism-based
# In short: (§1)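 Dosed intravenously unless otherwise marked (some oral). Toxicity graded on a severity scale where larger values are more severe and values above 2 mean some animals died. Cysts in lung tissue counted under a blinded protocol and expressed as percent of saline-treated controls.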
# [2] = test system: Pneumocystis carinii; assay: In vivo activity against pneumocystis carinii was determined as toxicity which indicates the death of animals at a dose of 4.8 uM/Kg/day; assay type: organism-based
# In short: (§2)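 Dosing intravenous unless otherwise noted; daily dose in μM/kg/day. Toxicity graded on a numerical severity scale where higher scores mean more severe toxicity and scores above 2 mean some animals died.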
# [3] = test system: Giardia intestinalis; assay: Inhibitory activity for 50% on growth of Giardia lamblia in cell culture; assay type: functional, organism-based; settings: Giardia duodenalis
# [4] = target: DNA topoisomerase II (Giardia lamblia); assay: Inhibitory activity for 50% on topoisomerase II isolated from Giardia lamblia
# [5] = test system: Pneumocystis carinii; assay: In vivo activity against pneumocystis carinii was determined as toxicity which indicates the death of animals and counted cysts in a blinding protocol in lung tissue reported as % of saline treated control at a dose of 2.3 uM/Kg/day; assay type: organism-based; in short: as §1
# [6] = test system: Pneumocystis carinii; assay: In vivo activity against pneumocystis carinii was determined as toxicity which indicates the death of animals at a dose of 0.18 uM/Kg/day; assay type: organism-based; in short: as §2
# [7] = test system: Pneumocystis carinii; assay: In vivo activity against pneumocystis carinii was determined as toxicity which indicates the death of animals and counted uM/Kg/day; assay type: organism-based; in short: as §1
# [8] = test system: Pneumocystis carinii; assay: In vivo activity against pneumocystis carinii was determined as toxicity which indicates the death of animals at a dose of 2.3 uM/Kg/day; assay type: organism-based; in short: as §2
# [9] = test system: Pneumocystis carinii; assay: In vivo activity against pneumocystis carinii was determined as toxicity which indicates the death of animals at a dose of 9.2 uM/Kg/day; assay type: organism-based; in short: as §2
# [10] = test system: Pneumocystis carinii; assay: In vivo activity against pneumocystis carinii was determined as toxicity which indicates the death of animals and counted cysts in a blinding protocol in lung tissue reported as % of saline treated control at a dose of 9.2 uM/Kg/day; assay type: organism-based; in short: as §1
# [11] = test system: Pneumocystis carinii; assay: In vivo activity against pneumocystis carinii was determined as toxicity which indicates the death of animals and counted cysts in a blinding protocol in lung tissue reported as % of saline treated control at a dose of 10.9 uM/Kg/day); assay type: organism-based; in short: as §1
# [12] = test system: Pneumocystis carinii; assay: In vivo activity against pneumocystis carinii was determined as toxicity which indicates the death of animals at a dose of 10.9 uM/Kg/day; assay type: organism-based; in short: as §2
# [13] = test system: Pneumocystis carinii; assay: In vivo activity against pneumocystis carinii was determined as toxicity which indicates the death of animals at a dose of 66.3 (uM/kg/day); assay type: organism-based; in short: as §2
# [14] = test system: Pneumocystis carinii; assay: In vivo activity against pneumocystis carinii was determined as toxicity which indicates the death of animals at a dose of 0.027 (uM/kg/day); assay type: organism-based; in short: as §2
# [15] = test system: Pneumocystis carinii; assay: In vivo activity against pneumocystis carinii was determined as toxicity which indicates the death of animals and counted cysts in a blinding protocol in lung tissue reported as % of saline treated control at a dose of 0.027 (uM/kg/day); assay type: organism-based; in short: as §1
# [16] = test system: Pneumocystis carinii; assay: In vivo activity against pneumocystis carinii was determined as toxicity which indicates the death of animals at a dose of 0.27 (uM/kg/day); assay type: organism-based; in short: as §2
# [17] = test system: Pneumocystis carinii; assay: In vivo activity against pneumocystis carinii was determined as toxicity which indicates the death of animals and counted cysts in a blinding protocol in lung tissue reported as % of saline treated control at a dose of 0.27 (uM/kg/day); assay type: organism-based; in short: as §1
# [18] = test system: Pneumocystis carinii; assay: In vivo activity against pneumocystis carinii was determined as toxicity which indicates the death of animals and counted cysts in a blinding protocol in lung tissue reported as % of saline treated control at a dose of 2.7 (uM/kg/day); assay type: organism-based; in short: as §1
# [19] = test system: Pneumocystis carinii; assay: In vivo activity against pneumocystis carinii was determined as toxicity which indicates the death of animals and counted cysts in a blinding protocol in lung tissue reported as % of saline treated control at a dose of 13.3 (uM/kg/day); assay type: organism-based; in short: as §1
# [20] = test system: Pneumocystis carinii; assay: In vivo activity against pneumocystis carinii was determined as toxicity which indicates the death of animals at a dose of 2.7 (uM/kg/day); assay type: organism-based; in short: as §2
# [21] = test system: Pneumocystis carinii; assay: In vivo activity against pneumocystis carinii was determined as toxicity which indicates the death of animals and counted cysts in a blinding protocol in lung tissue reported as % of saline treated control at a dose of 66.3 (uM/kg/day); assay type: organism-based; in short: as §1
# [22] = test system: Pneumocystis carinii; assay: In vivo activity against pneumocystis carinii was determined as toxicity which indicates the death of animals at a dose of 13.3 (uM/kg/day); assay type: organism-based; in short: as §2
# [23] = test system: Pneumocystis carinii; assay: In vivo activity against pneumocystis carinii was determined as toxicity which indicates the death of animals at a dose of 23.3 uM/Kg/day; assay type: organism-based; in short: as §1
# [24] = test system: Pneumocystis carinii; assay: In vivo activity against pneumocystis carinii was determined as toxicity which indicates the death of animals and counted cysts in a blinding protocol in lung tissue reported as % of saline treated control at a dose of 23.3 uM/Kg/day; assay type: organism-based; in short: as §1
# [25] = test system: Pneumocystis carinii; assay: In vivo activity against pneumocystis carinii was determined as toxicity which indicates the death of animals at a dose of 22.1 (uM/kg/day); assay type: organism-based; in short: as §2
# [26] = test system: Pneumocystis carinii; assay: In vivo activity against pneumocystis carinii was determined as toxicity which indicates the death of animals and counted cysts in a blinding protocol in lung tissue reported as % of saline treated control at a dose of 22.1 (uM/kg/day); assay type: organism-based; in short: as §1
compound,measurement,setting,value
Cl.Cl.OCCN1CCN=C1c1ccc(-c2ccc(-c3ccc(C4=NCCN4CCO)cc3)o2)cc1,Control,[1],107.3%
same,No. of dead animals,[2],3
same,IC50,[3],4600 nM
same,IC50,[4],20000 nM
Cl.Cl.c1cc(-c2ccc(-c3ccc(C4=NCCCCN4)cc3)o2)ccc1C1=NCCCCN1,Control,[5],2.9%
same,No. of dead animals,[6],0
same,Control,[7],115.4%
same,IC50,[3],930 nM
same,IC50,[4],1500 nM
same,No. of dead animals,[8],3
Cl.Cl.c1cc(-c2ccc(-c3ccc(C4=NC5CCCCC5N4)cc3)o2)ccc1C1=NC2CCCCC2N1 (configuration not stated),No. of dead animals,[9],1
same,Control,[10],80.5%
same,IC50,[3],4000 nM
same,IC50,[4],3000 nM
CCN1CCN=C1c1ccc(-c2ccc(-c3ccc(C4=NCCN4CC)cc3)o2)cc1.Cl.Cl,IC50,[3],3300 nM
same,IC50,[4],25000 nM
Cl.Cl.c1cc(-c2ccc(-c3ccc(C4=NCCCN4)cc3)o2)ccc1C1=NCCCN1,Control,[11],0.4%
same,No. of dead animals,[12],2
same,IC50,[3],85 nM
same,IC50,[4],500 nM
Cl.Cl.N=C(N)c1ccc(-c2ccc(-c3ccc(C(=N)N)cc3)o2)cc1,No. of dead animals,[13],0
same,No. of dead animals,[14],0
same,Control,[15],55.9%
same,No. of dead animals,[16],0
same,Control,[17],4.8%
same,Control,[18],8.3%
same,Control,[19],2.1%
same,No. of dead animals,[20],0
same,Control,[21],28.4%
same,No. of dead animals,[22],0
N[C+](N)c1ccc(-c2ccc(-c3ccc([C+](N)N)cc3)o2)cc1,IC50,[3],440 nM
Cl.c1cc(-c2ccc(-c3ccc(C4=NCCN4)cc3)o2)ccc1C1=NCCN1,Toxicity,[23],2 number of dead animals
same,Control,[24],35.4%
same,IC50,[3],1950 nM
same,IC50,[4],3000 nM
N=C(N)c1ccc(OCCCCCOc2ccc(C(=N)N)cc2)cc1 [PENTAMIDINE],No. of dead animals,[25],2
same,Control,[26],3.66%
